Measurements from PMC11387586 (Pharmacology Research & Perspectives, 2024).
Several values for one entry are separate records, joined by “and”; a condition that tells them apart may be missing. Equal values may be shown once.

Key:
[1] = Plasma pharmacokinetics of aficamten, M1a and M1b; format: in vivo, human
Summary of the method: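 About 3 mL K2EDTA blood was drawn predose and at 0.25–48 h, then every 24 h. Plasma was spun at about 2000G for 10 min at 4°C and stored at −20°C. Validated LC-MS/MS: parent on C18 with 10 mM ammonium acetate/acetonitrile gradient; M1a/M1b on a chiral column with 30:70 acetonitrile:10 mM ammonium acetate. Non-compartmental analysis gave Cmax, tmax, t1/2, AUCs, CL/F and Vz/F.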

[2] = Total radioactivity in plasma and whole blood; format: in vivo, human; conditions: for Total radioactivity t1/2 / Total radioactivity tmax: median (range)
Summary of the method: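 About 4 mL K2EDTA blood was drawn at the PK time points. […] Counting ran at least 5 min with quench correction, in duplicate where possible. LLOQ was 9.57 ng equivalents/g for blood and 6.86 for plasma. Non-compartmental analysis; tmax and t1/2 given as median (range), others as geometric mean.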

[3] = Urinary excretion of aficamten, M1a and M1b; format: in vivo; conditions: human, urine, oral, 20 mg, renal clearance (CLR), geometric mean
Summary of the method: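 Urine was collected predose, at 0–4, 4–8, 8–12 and 12–24 h, then every 24 h until discharge. Isopropyl alcohol equal to 20% of void mass was added, pools were kept at 4°C, and aliquots were frozen at −20°C. Urinary excretion of parent and M1a/M1b (fe0-tlast) and renal clearance came from non-compartmental analysis, given as geometric means.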

[4] = Mass balance: radioactive dose recovered in urine and feces; format: in vivo, human; conditions: for Cumulative percent of radioactive dose recovered: urine
Summary of the method: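 8 healthy men each got one [14C]-labelled 20 mg oral capsule (about 100 μCi) with 240 mL water after a fast of at least 10 h. Urine was collected at 0–4, 4–8, 8–12 and 12–24 h, then every 24 h; feces every 24 h, homogenised in about 20:80 acetonitrile:water. Urine was counted directly by LSC; fecal homogenate was combusted first. Samples ran in duplicate. Collection continued until discharge criteria were met.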

[5] = Metabolite profiling of plasma; format: in vivo, human; conditions: pooled samples 2 to 264 h
Summary of the method: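 Plasma taken at 2, 4, 12, 24, 72, 120, 168 and 264 h was pooled across participants by time point, in proportion to weight (1.2–2.5 g each), then counted by LSC. LC-HRMS profiling used fraction radioactivity counts. For chiral M1a/M1b separation, a 2–264 h pool ran on a cellulose column with reverse-phase gradient, 0.6 mL/min, over 15 min. Exposure = component AUC0-t / total radioactivity AUC0-t × 100.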

[6] = Metabolite profiling of urine; format: in vivo, human; conditions: pooled urine
Summary of the method: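 Urine was pooled per participant into 0–336, 0–384 and 0–432 h pools (0.03–0.08% of each sample weight) and counted by LSC. Radiochromatograms came from LC-HRMS fractions. Chiral separation of M1a and M1b used a […] pool. Identification cut-off was 1% of dose; quantitation limit was 1% of run and 10 cpm peak height. % of dose = (% radioactivity in peak/100) × % of dose in sample.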

[7] = Metabolite profiling of feces; format: in vivo, human; conditions: pooled feces
Summary of the method: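 Feces from single oral 20 mg (about 100 μCi) [14C] dosing was homogenised in about 20:80 acetonitrile:water. Metabolites were profiled by LC-HRMS with radioactivity counted in collected fractions. Identification cut-off was 1% of dose; quantitation limit was 1% of run and 10 cpm peak height. % of dose = (% radioactivity in peak/100) × % of dose in sample.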

[8] = Safety assessments; format: in vivo, human; conditions: single oral 20 mg
Summary of the method: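 After one [14C] 20 mg oral dose, eight healthy men were monitored for vital signs, 12-lead ECG, clinical chemistry, haematology, urinalysis and adverse events at several time points. They stayed confined until at least Day 19 or until discharge criteria were met. A follow-up phone call came 7–9 days after discharge.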

[9] = cited from earlier work
[10] = cited from earlier work; remark: listed apart in the source
[11] = oral dose, cited from earlier work
[12] = tested on: naive rat intestinal contents; conditions: anaerobic conditions; cited from earlier work
[13] = whole blood, geometric mean (CV%)

## CCc1nc(-c2ccc3c(c2)CC[C@H]3NC(=O)c2cnn(C)c2)no1 [Aficamten]
[1]; human, po, 20 mg
  Tmax: 2 h
  Vd/F: 690 L
[1]; human, po, 20 mg, AUC0‐inf, single oral 20 mg, geometric mean (CV%)
  AUC: 4440 ng·h/mL
[1]; human, po, 20 mg, AUC0‐tlast, single oral 20 mg, geometric mean (CV%)
  AUC: 4120 ng·h/mL
[1]; human, po, 20 mg, Cmax, single oral 20 mg, geometric mean (CV%)
  Cmax: 61.8 ng/mL
[1]; human, po, 20 mg, t1/2, plasma, single oral 20 mg, median (range)
  half-life: 99.6 h
[1]; single oral 20 mg, geometric mean (CV%)
  CL/F: 4.50 (32.1) L/h
[1]; single oral 20 mg, geometric mean (CV%), listed as aficamten
  CL/F: 4.50 L/h
[2]; geometric mean
  ratio of plasma analyte to plasma total radioactivity, AUC0‐inf: 0.290
  ratio of total radioactivity in whole blood: plasma based on AUC0‐inf: 0.566
[2]; plasma, geometric mean (CV%)
  Total radioactivity Cmax: 111 (43.2) ng/mL
[2]; plasma
  Total radioactivity t1/2: 98.2 (80.1–230) h
  Total radioactivity tmax: 3.50 (1.00–6.00) h
[2]; [13]
  Total radioactivity AUC0‐inf: 8660 (23.7) h.ng/mL
  Total radioactivity AUC0‐tlast: 5710 (38.5) h.ng/mL
  Total radioactivity Cmax: 66.7 (44.9) ng/mL
[2]; whole blood
  Total radioactivity t1/2: 100 (86.2–171) h
  Total radioactivity tmax: 4.50 (1.00–16.0) h
[3]
  CL renal: 0.0438 mL/min
[4]; based on recovery data
  fraction of dose absorbed: at least 0.95
[4]; urine and feces combined, by 336 h postdose
  mean recovery of radiolabeled material: 85.0%
[4]; urine and feces combined, end of sampling period (600 h)
  overall mean recovery of radioactivity in urine and feces: 89.7%
[4]; 0–96 h, individual subject
  Cumulative percent of radioactive dose recovered: 24.1% and 8.99% and 16.2% and 13.5% and 11.2% and 17.7% and 18.3% and 14.0%
[4]; 0–96 h, mean
  Cumulative percent of radioactive dose recovered: 15.5%
[4]; 0–120 h, individual subject
  Cumulative percent of radioactive dose recovered: 27.4% and 11.2% and 18.0% and 15.7% and 13.7% and 20.5% and 21.1% and 16.4%
[4]; 0–120 h, mean
  Cumulative percent of radioactive dose recovered: 18.0%
[4]; 0–144 h, individual subject
  Cumulative percent of radioactive dose recovered: 31.3% and 13.3% and 20.8% and 17.1% and 15.7% and 22.2% and 23.6% and 18.7%
[4]; 0–144 h, mean
  Cumulative percent of radioactive dose recovered: 20.3%
[4]; 0–168 h, individual subject
  Cumulative percent of radioactive dose recovered: 34.3% and 14.7% and 22.3% and 18.2% and 17.5% and 24.1% and 25.7% and 20.7%
[4]; 0–168 h, mean
  Cumulative percent of radioactive dose recovered: 22.2%
[4]; 0–192 h, individual subject
  Cumulative percent of radioactive dose recovered: 36.9% and 16.1% and 23.8% and 19.2% and 18.6% and 25.5% and 27.2% and 22.3%
[4]; 0–192 h, mean
  Cumulative percent of radioactive dose recovered: 23.7%
[4]; 0–216 h, individual subject
  Cumulative percent of radioactive dose recovered: 38.9% and 17.6% and 25.3% and 20.3% and 19.9% and 26.6% and 28.6% and 23.8%
[4]; 0–216 h, mean
  Cumulative percent of radioactive dose recovered: 25.1%
[4]; 0–240 h, individual subject
  Cumulative percent of radioactive dose recovered: 40.8% and 18.6% and 27.2% and 21.3% and 20.8% and 27.7% and 29.6% and 25.2%
[4]; 0–240 h, mean
  Cumulative percent of radioactive dose recovered: 26.4%
[4]; 0–264 h, individual subject
  Cumulative percent of radioactive dose recovered: 42.5% and 19.7% and 28.6% and 21.9% and 21.6% and 28.5% and 30.6% and 26.2%
[4]; 0–264 h, mean
  Cumulative percent of radioactive dose recovered: 27.5%
[4]; 0–288 h, individual subject
  Cumulative percent of radioactive dose recovered: 43.8% and 20.5% and 29.9% and 22.5% and 22.0% and 29.3% and 31.2% and 27.1%
[4]; 0–288 h, mean
  Cumulative percent of radioactive dose recovered: 28.3%
[4]; 0–312 h, individual subject
  Cumulative percent of radioactive dose recovered: 44.8% and 20.9% and 30.6% and 22.9% and 22.4% and 30.0% and 31.8% and 27.8%
[4]; 0–312 h, mean
  Cumulative percent of radioactive dose recovered: 28.9%
[4]; 0–336 h, individual subject
  Cumulative percent of radioactive dose recovered: 45.7% and 21.8% and 31.4% and 23.2% and 22.7%
[4]; 0–336 h, mean
  Cumulative percent of radioactive dose recovered: 29.5%
[5]
  AUC0‐t % of total radioactivity AUC0‐t: 19.8%
[5]; listed as aficamten
  AUC0‐t % of total radioactivity AUC0‐t: approximately 19.8%
[6]
  Percent of radioactive dose in urine: No unchanged aficamten was recovered
[7]
  Percent of radioactive dose in feces: 5.07%
[7]; listed as aficamten
  Percent of radioactive dose in feces: approximately 5.07%
[8]; 8 healthy male participants
  tolerability: well tolerated
[8]; 8 participants
  changes in vital signs, ECG measurements, laboratory values: no clinically significant changes in vital signs, ECG measurements, or laboratory values
  deaths, serious AEs, AEs leading to discontinuation: no deaths, and serious AEs or any AEs leading to discontinuation
  participants with an AE (diarrhea, mild, not considered related to treatment): 12.5%
[9]
  effect of food on absorption: did not affect the extent of aficamten absorption
[9]; multiple doses
  time to steady state concentrations: ≤ 2 weeks
[10]
  PK parameters in moderate hepatic impairment versus normal hepatic function: generally comparable
[11]; bile duct cannulated rats
  percent of the [^14C]aficamten radioactive dose in bile: trace level
[11]; intact rats
  percent of the [^14C]aficamten radioactive dose in feces: lack of detection
[11]; rat
  radioactive dose excreted by the hepatobiliary route: approximately 90%
  radioactive dose excreted in urine: approximately 8%
[12]
  fate on incubation with rat intestinal contents: completely cleared
